Experimental data from different studies.
Compare with care: the assays were run in different laboratories.
Target: Serine/threonine-protein kinase Nek3 (NEK3, Homo sapiens, UniProt P51956)
Sequence (P51956 1-506, as in one of the studies): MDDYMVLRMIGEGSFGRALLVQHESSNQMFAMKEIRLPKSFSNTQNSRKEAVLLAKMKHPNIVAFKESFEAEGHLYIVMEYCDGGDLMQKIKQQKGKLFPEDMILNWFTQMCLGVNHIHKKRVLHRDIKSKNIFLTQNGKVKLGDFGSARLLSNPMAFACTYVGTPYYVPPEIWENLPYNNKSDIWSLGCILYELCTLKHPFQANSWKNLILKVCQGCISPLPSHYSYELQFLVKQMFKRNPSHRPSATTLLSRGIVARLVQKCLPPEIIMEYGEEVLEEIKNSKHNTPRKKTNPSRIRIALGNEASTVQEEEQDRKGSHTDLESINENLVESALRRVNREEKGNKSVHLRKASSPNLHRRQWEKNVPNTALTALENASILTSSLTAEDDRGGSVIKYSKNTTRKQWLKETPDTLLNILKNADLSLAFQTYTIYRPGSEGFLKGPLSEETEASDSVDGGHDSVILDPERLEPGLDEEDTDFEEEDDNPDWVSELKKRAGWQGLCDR

Compound	effect on	technique	tested at	remaining binding [%]
CN(CCCC(F)(F)F)c1nccc(-c2cnn3ncccc23)n1	binding	–	1 µM	100
CCCOc1ccc([C@@H]2[C@@H](C(=O)O)[C@H](c3ccc4c(c3)OCO4)CN2CC(=O)Nc2c(CC)cccc2CC)cc1	cell-free assay	competition with immobilised ligand	1 µM	100
C[C@H]1CCN(c2nccc(-c3cnn4ncccc34)n2)C1	binding	–	1 µM	70
O=C(NCCCN1CCOCC1)c1ccc(Nc2nccc(-c3cc4ccccc4s3)n2)cc1	binding	competition with immobilised ligand	1 µM	2.7
N[C@H]1CCN(c2nccc(-c3cnn4ncccc34)n2)C1	binding	–	1 µM	100
CN(C(=O)c1ccccc1)c1cc(N(C)c2ccc3c(c2)CCc2ccc(C(=O)NCCN4CCOCC4)cc2C3=O)ccc1F	cell-free assay	competition with immobilised ligand	1 µM	99
O=C(c1ccc(Nc2nccc(-c3cc4ccccc4s3)n2)cc1)N1CCC(N2CCCC2)CC1	binding	competition with immobilised ligand	1 µM	5.4
O=C(NCC1CCOCC1)c1n[nH]cc1NC(=O)c1c(F)cccc1F	binding	competition with immobilised ligand	1 µM	66
CN(C)c1nccc(-c2cnn3ncccc23)n1	binding	–	1 µM	100
O=C(NCCCN1CCOCC1)c1ccc(Nc2ncc(Cl)c(-c3ccc(Cl)s3)n2)cc1	binding	competition with immobilised ligand	1 µM	0.5
CN(c1nccc(-c2cnn3ncccc23)n1)C1CC1	binding	–	1 µM	87
C[C@@H](c1ccc(-n2cnc3c(N)ncnc32)cc1)N1CCc2nn(C)c(Cc3ccccc3)c2C1=O	binding	competition with immobilised ligand	0.1 µM	30
c1cncc(-c2cccc(Nc3nccc(NC4CCCCC4)n3)c2)c1	binding	competition with immobilised ligand	10 µM	56
CCOCCn1cc(C(=O)Nc2ccc(-n3nc(-c4cccnc4)cc3C(F)(F)F)cn2)ccc1=O	cell-free assay	competition with immobilised ligand	1 µM	100
COc1ncc2cc3ccccc3nc2c1C#N	cell-free assay	competition with immobilised ligand	5 µM	100
O=C(O)[C@H]1[C@H](Cn2nnc3ccccc3c2=O)CC[C@@H]1C(=O)c1ccc(OCCC2CCOCC2)cc1	cell-free assay	competition with immobilised ligand	1 µM	86
COc1cnc(Nc2cccc(S(N)(=O)=O)c2)nc1N1CCN(c2ccccc2)C(=O)C1	binding	competition with immobilised ligand	1 µM	30
O=C(NCc1ncc(C(F)(F)F)cc1Cl)c1ccc2c(c1)C1(CCS(=O)(=O)CC1)[C@H](C1CC1)N2S(=O)(=O)c1ccc(F)cc1	cell-free assay	competition with immobilised ligand	1 µM	100
CC1CCCN1c1nccc(-c2cnn3ncccc23)n1 (stereo not drawn)	binding	–	1 µM	82
N#CC1(c2ccccn2)CCN(Cc2cc(C(=O)N3CCCC3)c(=O)n3ccccc23)CC1	cell-free assay	competition with immobilised ligand	1 µM	83
COc1cnc(Nc2cccc(S(N)(=O)=O)c2)nc1N1CCN(c2ccccc2)CC1	binding	competition with immobilised ligand	1 µM	74
